Screening results: PubChem, Broad Institute
Shown are actives, neighbours in structure and some others; about 2.1% of the full set was active somewhere.
EWS-Fli block = inhibitors of EWS/Fli oncoprotein transcriptional activity; A673 NR0B1-luciferase reporter, viability-normalised; inhibition, % at 12.6 µM; 350,000 tested, 0.67% active;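 active = mean inhibition of at least 50% after viability correction, with every replicate also passing that limit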;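 also: firefly luciferase signal divided by Alamar Blue viability fluorescence both relative to DMSO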
Xi reactivation = X-chromosome reactivation activator; activation, % at 7.58 µM; 360,000 tested, 0.055% active; XiGFP mouse fibroblasts, % GFP-positive cells imaging, 3 d; cells co-treated with 5-aza-dC sensitizer; scaled so ellipticine positive control = 100%; AID 743238;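 active = mean normalized replicate activation at least 10% and every replicate at or above 10%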;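 also: 0% = median of on-plate neutral control wells and 100% = ellipticine 6 µM median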
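material = 68-5-11 XiGFP fibroblast line | medium = DMEM plus 5-aza-dC sensitizer | schedule = 3 days compound exposure | benchmarks = positive control ellipticine, 6 µM final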
GSIS activator = GLuc luminescence reporter in INS-1E cells, primary screen for activators of glucose-dependent secretion of insulin; INS-1E GLuc reporter insulin secretion, 2-3 h; activation, % at 16.6 µM; 370,000 tested, 0.61% active; AID 743287;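 active = lowest replicate activation of at least 40%, so every replicate reaches that level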;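 also: 0% = median of neutral control wells and 100% = median of IBMX positive control wells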
AF4-AF9 inh = inhibitors of human MLL-AF4/AF9 interaction; P42568; AlphaScreen, biotin-AF4 peptide binding to FLAG-AF9; inhibition, % at 10 µM; 350,000 tested, 0.47% active;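 active = every replicate reaching a set inhibition limit, whatever the replicate mean, cut at about 25% in these data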;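 also: 0% = plate neutral control median and 100% = total signal loss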
Target sequence (P42568 whole entry, looked up): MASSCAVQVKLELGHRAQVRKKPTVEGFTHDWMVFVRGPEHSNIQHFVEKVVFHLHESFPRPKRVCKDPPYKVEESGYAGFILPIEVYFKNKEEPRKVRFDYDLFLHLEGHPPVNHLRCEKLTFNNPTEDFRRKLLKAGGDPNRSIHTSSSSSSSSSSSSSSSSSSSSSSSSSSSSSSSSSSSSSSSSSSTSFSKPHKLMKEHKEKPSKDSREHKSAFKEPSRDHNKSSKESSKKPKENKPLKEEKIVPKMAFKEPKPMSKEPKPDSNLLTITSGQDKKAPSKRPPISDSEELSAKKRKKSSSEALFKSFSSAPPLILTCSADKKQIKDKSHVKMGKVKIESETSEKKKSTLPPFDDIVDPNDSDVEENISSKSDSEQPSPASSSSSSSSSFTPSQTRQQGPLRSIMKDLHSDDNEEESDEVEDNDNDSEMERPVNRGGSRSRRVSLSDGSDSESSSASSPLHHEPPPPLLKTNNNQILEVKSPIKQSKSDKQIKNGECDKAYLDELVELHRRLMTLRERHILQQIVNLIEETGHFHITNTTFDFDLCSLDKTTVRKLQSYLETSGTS
PGC1a acetyl inh = PGC1a acetylation modulation, inhibitor mode. U2OS PGC1a acetylation, AlphaScreen anti-acetyl-lysine; with virally co-expressed GCN5 acetyltransferase. inhibition, % at 15.6 µM. 350,000 tested, 0.17% active;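 active = every replicate shows inhibition of at least 40%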;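 also: 0% = neutral control wells and 100% = positive control wells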
PAX8 inh HTS = inhibitors of PAX8 transcriptional activity in RMG-I cells | 360,000 tested, 1.2% active | RMG-I TPO-luciferase reporter, SteadyGlo, 24 h | inhibition, % at 12.6 µM;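 active = mean replicate inhibition at least 60% with every replicate also reaching 60%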;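 also: luciferase light reporting Pax8 driven TPO promoter activity; plate controls were median of neutral control wells for no effect and mitoxantrone controls for full effect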
Starred values were filed as active, the others as inactive; · = not tested or not shown; ! = repeats disagree.

SMILES | EWS-Fli block | Xi reactivation | GSIS activator | AF4-AF9 inh | PGC1a acetyl inh | PAX8 inh HTS
C[C@@H]1CCCCO[C@H](CN(C)Cc2ccc(C(F)(F)F)cc2)[C@H](C)CN([C@H](C)CO)C(=O)c2cc(NS(=O)(=O)c3ccc(F)cc3)ccc2O1 | 22 | 0 | -3 | -1 | 8 | 79*
O=C(C1CCC1)N1CCCCN2[C@H](C1)[C@H](c1ccc(C#CC3CCCC3)cc1)[C@@H]2CO | 4 | · | · | 1 | 14 | 18
O=C(C[C@@H]1C=C[C@H](NC(=O)c2cccnc2)[C@@H](CO)O1)NCc1ccc(Cl)c(Cl)c1 | -4 | 0 | -10 | 0 | -9 | -2
O=C1C=CCCN1C(=O)/C=C/c1ccccc1Cl | 62* | · | · | -3 | 73* | -3
Cc1nc(NC(C)C)c2oc3ccccc3c2n1 | · | · | · | · | -9 | ·
O=S(=O)(Nc1ccccc1)c1ccc(-c2cnc(C3CC3)o2)cc1 | · | 0 | -20 | -1 | -7 | 36
COc1ccc(C(=O)Nc2ccc3c(c2)C(=O)c2ccccc2C3=O)cc1OC | · | 0 | 62* | · | · | -8
C[C@H]1CCCCO[C@H](CN(C)C(=O)C2CCCCC2)[C@@H](C)CN([C@@H](C)CO)C(=O)c2cc(NS(=O)(=O)c3ccc(Cl)cc3)ccc2O1 | 54* | 1 | -7 | 5 | -1 | 86*
CC(C)NC(=O)N(C)C[C@H]1Oc2ccc(NS(=O)(=O)c3ccc(F)cc3)cc2C(=O)N([C@H](C)CO)C[C@H]1C | 1 | 0 | 12 | 1 | 12 | -1
CCOc1ccc(-c2nnn(CC(=O)Nc3ccccc3OC)n2)cc1OCC | · | · | 68* | · | 7 | ·
CCn1c(SCC(=O)N2c3ccccc3Sc3ccccc32)nnc1-c1ccco1 | · | · | -2 | · | -2 | ·
C[C@H]1CCCCO[C@H](CN(C)Cc2ccc(C(F)(F)F)cc2)[C@@H](C)CN([C@@H](C)CO)C(=O)c2cc(NC(=O)Cc3ccccc3)ccc2O1 | 14 | 0 | -32 | · | 21 | 76*
CC(Sc1nc(-c2ccccc2)cc(C(F)(F)F)n1)C(=O)N1CCCC1 (centres undefined) | 4 | 0 | · | 49* | -3 | 4
O=C(NCc1ccccn1)c1coc(=O)c(Br)c1 | · | · | 102* | · | -1 | ·
c1ccc(C2=Nc3c(ccc4ccccc34)C(c3ccncc3)=NN2)cc1 | 18 | 0 | · | 34* | -1 | 19
COc1ccc(C(Nc2cc(C)ccn2)c2ccc3ccc(C)nc3c2O)cc1 (centres undefined) | 1 | 0 | -11 | 22 | -9 | 18
Nc1ccc(C(=O)C(=O)c2ccc(N)cc2)cc1 | -16 | 0 | -6 | 4 | · | 5
C[C@@H]1CCCCO[C@@H](CN(C)Cc2ccccc2)[C@@H](C)CN([C@@H](C)CO)C(=O)c2cc(NS(=O)(=O)c3ccc(Cl)cc3)ccc2O1 | 9 | 0 | -26 | 3 | 0 | 76*
O=C(C[C@@H]1CC[C@H](NC(=O)C2CCOCC2)[C@H](CO)O1)Nc1ccccc1 | 2 | 0 | 7 | -3 | -7 | ·
COc1ccc(CN(C)C[C@H]2Oc3ccc(NC(=O)Nc4ccc(C(F)(F)F)cc4)cc3C(=O)N([C@H](C)CO)C[C@H]2C)cc1 | 8 | 0 | -11 | 0 | 1 | ·
CCn1c(SCC(=O)Nc2nc(-c3ccc(C)cc3)cs2)nnc1-c1ccccc1 | · | · | · | · | 0 | 10
O=C1NC(c2ccccc2)c2c(-c3ccccc3)n[nH]c21 (centres undefined) | -16 | 1 | 54* | · | · | -9
CCC(=O)NC(c1cc(Cl)c2cccnc2c1O)C1CC1 (centres undefined) | 27 | 0 | -5 | -4 | · | 66*
COc1ccc(NC(=O)Nc2ccc3c(c2)CC(=O)N([C@@H](C)CO)C[C@@H](C)[C@@H](CN(C)S(C)(=O)=O)O3)cc1 | -8 | -2 | 9 | -2 | -4 | 10
COC(=O)c1ccc(OC)c(OC2CCCC2)c1 | 7 | 0 | 47* | -1 | 89* | -29
SMILES | EWS-Fli block | Xi reactivation | GSIS activator | AF4-AF9 inh | PGC1a acetyl inh | PAX8 inh HTS
C=C1C(=O)[C@]23C[C@H]1CCC2[C@@]1(C)C(C[C@@H]3O)[C@](C)(C(=O)OC)CC[C@@H]1O (some centres undefined) | 59* | 0 | 87* | 0 | 92* | 108*
COc1ccc2c3c(n(C)c2c1)[C@H](CO)N(C(=O)Nc1ccc(F)cc1)CC31CN(Cc2cccc(F)c2)C1 | 11 | 0 | -15 | 5 | -6 | ·
CC(C)C(=O)Nc1ccc2c(c1)C(=O)N(C)[C@H]1CC[C@H](CC(=O)N[C@@H](C)c3ccccc3)O[C@H]1CO2 | -9 | 0 | -2 | · | -4 | 27
Cc1nc2ccc(NC(=O)c3ccccc3)cc2s1 | -61 | 0 | -14 | -1 | · | -197
O=C(C[C@H]1CC[C@@H]2[C@H](COC[C@@H](O)CN2Cc2nccs2)O1)NCc1ccccc1F | 2 | 0 | 12 | 0 | -2 | -8
Cc1noc(C)c1NC(=O)N(C)C[C@H]1Oc2cc(C#CCC(C)C)ccc2S(=O)(=O)N([C@H](C)CO)C[C@@H]1C | 14 | 0 | 9 | 6 | 1 | 7
C[C@@H]1C(=O)N[C@@H](c2cccc(Cl)c2)CC=CC[C@H](C)Oc2ccccc2C(=O)N1C (mixture of isomers) | · | 0 | 4 | · | · | ·
CCOC(=O)C1CCN(C(=O)c2ccc(Cl)c(NC3=NC4CS(=O)(=O)CC4S3)c2)CC1 (centres undefined) | -4 | 0 | 9 | 25* | -4 | 2
COCC(=O)N(C)C[C@@H]1Oc2ncc(-c3ccc(F)cc3)cc2C(=O)N([C@@H](C)CO)C[C@H]1C | -9 | 0 | 4 | -2 | -6 | ·
c1ccc(SSc2ccccn2)nc1 | · | · | · | · | 18 | ·
Oc1ccc(-c2nccc(-c3ccc(Cl)cc3)n2)cc1 | -61 | 0 | 9 | 0 | -1 | 0
COc1ccccc1-c1cnc2c(c1)C(=O)N([C@H](C)CO)C[C@@H](C)[C@@H](CN(C)C(=O)c1cccnc1)O2 | 3 | 1 | -3 | 0 | -1 | -28
O=C1Nc2ccccc2-n2nnnc2C1N1CCN(c2ccccn2)CC1 (centres undefined) | -3 | 1 | 101* | · | · | 1
CN(C)C(=S)SCC(=O)Nc1ccc(Cl)cc1Cl | 75* | 0 | -5 | -5 | · | -17
O=C(O)c1ccc(-n2nnnc2SCc2ccccc2Br)cc1 | 9 | 0 | 48* | -1 | 1 | 10
O=C(c1ccc(F)cc1)N1C[C@@H]2N[C@H](C1)C2c1ccc(-c2ccc(F)cc2)cc1 (some centres undefined) | 0 | 0 | -12 | -5 | -4 | 84*!
O=C1NC(Cc2ccc(O)cc2)c2nc3ccc(F)cc3c(=O)n2-c2cc3ccccc3cc21 (centres undefined) | 64* | 0 | -1 | 3 | · | 58
